In brackets after ≈: the same amount, converted by molar mass. Activity calls are given as the source filed them. The calls are words filed in the database; no cut-off is given here.

Usually solubility stands for the concentration that dissolves in the medium under given conditions. The term logD denotes lipophilicity at a set pH, counting ionised and neutral species.

Series [1] concerns the target Neuronal acetylcholine receptor subunit alpha-7 (Rattus norvegicus) (UniProt Q05941). In words: Positive allosteric modulator activity at rat alpha7 nAChR expressed in GH4C1 cells assessed as potentiation of acetylcholine response at 3 uM at -70 mV holding potential preincubated for 30 secs followed by co-application with acetylcholine by automated patch clamp assay. Format: cell-based. A digest of the protocol:
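Automated planar patch clamp on stable GH4C1 (rat) cell lines expressing rat α7 nAChR; test compound at 3 μM with an EC₂₀ acetylcholine challenge; percent change in peak current versus acetylcholine alone taken as P₃.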
On the technique in general: In patch-clamp work, channel activity is measured electrically.

The subject of series [2] is Mus musculus. In words: Reversal of scopolamine-induced memory impairment in mouse assessed as increase in spontaneous alteration at 1 mg/kg, po administered with compond and scopolamine at 60 mins and 30 mins respectively prior to test by T-maze test. The settings on record: read-out: INH. Format: functional. A digest of the protocol:
(§1)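 Mouse T-maze continuous alternation task with scopolamine-induced impairment of spontaneous alternation; compound given orally in saline-based vehicle with 25% Cremophor ELP over 0.003–10.0 mg/kg; group means compared by one-way ANOVA then Fisher's PLSD, p < 0.05 significant.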

Series [3] relates to Mus musculus. As to the kind of experiment: Reversal of scopolamine-induced memory impairment in mouse assessed as percentage of increase in spontaneous alteration at 10 mg/kg, po administered with compond and scopolamine at 60 mins snd 30 mins respectively prior to test by T-maze test. Format: functional. The following applies: read-out: INH. A digest of the protocol: as §1

The subject of series [4] is Mus musculus. As to the kind of experiment: Reversal of scopolamine-induced memory impairment in mouse assessed as increase in spontaneous alteration at 3 mg/kg, po administered with compond and scopolamine at 60 mins and 30 mins respectively prior to test by T-maze test. The settings on record: read-out: INH. Format: functional. The method in brief:
as §1

Series [5] addresses Neuronal acetylcholine receptor subunit alpha-7 (Rattus norvegicus) (UniProt Q05941). In words: Positive allosteric modulatory activity at rat alpha7 nAChR expressed in GH4C1 cells assessed as AUC of potentiation of acetylcholine response at 3 uM at -70 mV holding potential preincubated for 30 secs followed by co-application with acetylcholine by manual patch clamp assay relative to potentiation of current response. It is filed as cell-based. A digest of the protocol: (§2)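 Conventional manual patch-clamp with a fast-application system on stable GH4C1 cells expressing rat α7 nAChR; currents evoked by acetylcholine with and without test compound; peak-current change relative to acetylcholine alone gives potentiation (P₃ at 3 μM; concentration–response for EC₅₀ and Pmax).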

Series [6] is described as follows: Solubility of the compound at pH 6.5. The settings on record: buffer. It is filed as physicochemical.
In series [7] the target is Neuronal acetylcholine receptor subunit alpha-7 (Rattus norvegicus) (UniProt Q05941). In words: Positive allosteric modulatory activity at rat alpha7 nAChR expressed in GH4C1 cells assessed as potentiation of acetylcholine response at 3 uM at -70 mV holding potential preincubated for 30 secs followed by co-application with acetylcholine by manual patch clamp assay. Format: cell-based. A digest of the protocol: as §2
Neuronal acetylcholine receptor subunit alpha-7 (Rattus norvegicus), sequence (Q05941 whole entry): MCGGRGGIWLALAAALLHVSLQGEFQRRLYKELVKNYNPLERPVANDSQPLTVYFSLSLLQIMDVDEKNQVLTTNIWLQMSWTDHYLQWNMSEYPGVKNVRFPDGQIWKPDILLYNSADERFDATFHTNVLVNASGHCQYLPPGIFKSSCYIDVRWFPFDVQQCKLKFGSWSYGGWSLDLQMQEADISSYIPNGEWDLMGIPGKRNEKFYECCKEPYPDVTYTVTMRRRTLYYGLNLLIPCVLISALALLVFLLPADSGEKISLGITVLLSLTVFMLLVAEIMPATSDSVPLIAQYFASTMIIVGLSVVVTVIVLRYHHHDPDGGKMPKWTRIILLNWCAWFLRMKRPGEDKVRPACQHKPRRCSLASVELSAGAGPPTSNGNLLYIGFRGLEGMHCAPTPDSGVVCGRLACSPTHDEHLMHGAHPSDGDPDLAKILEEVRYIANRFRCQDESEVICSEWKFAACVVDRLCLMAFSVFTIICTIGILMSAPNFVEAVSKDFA

Series [8] deals with Mus musculus. In words: Reversal of scopolamine-induced memory impairment in mouse assessed as increase in spontaneous alteration at 3 to 30 mg/kg, ip administered with compond and scopolamine at 60 mins snd 30 mins respectively prior to test by T-maze test. Format: functional, organism-based. The method in brief:
(§3)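 Mouse T-maze continuous alternation task; reversal of scopolamine-induced loss of spontaneous alternation after ip or oral doses of 3 and 30 mg/kg; significant doses reported.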

Series [9] in a line: Lipophilicity, log D of the compound at pH 7.4. Format: physicochemical. The following applies: buffer.
Series [10] relates to Mus musculus. As to the kind of experiment: Reversal of scopolamine-induced memory impairment in mouse assessed as spontaneous alteration at 3 to 30 mg/kg, po administered with compond and scopolamine at 60 mins and 30 mins respectively prior to test by T-maze test. Format: functional, organism-based. A digest of the protocol:
as §3

Regarding `Cc1cc(F)ccc1NC[C@H]1[C@H](c2ccc(S(N)(=O)=O)cc2)C1(C)C`, in series [1], the Activity stood at 17600%.

For `COc1ccc(C(F)(F)F)cc1NCC1C(c2ccc(S(N)(=O)=O)cc2)C1(C)C` (racemic), in series [1], the Activity worked out at 8170%.

As for `Cc1ccc(F)cc1NC[C@H]1[C@H](c2ccc(S(N)(=O)=O)cc2)C1(C)C`, the Activity in [1] is 17400%.

On to `COc1ccc(S(N)(=O)=O)cc1NCC1C(c2ccc(S(N)(=O)=O)cc2)C1(C)C` (racemic), for which, in series [1], the Activity is below 100%.

In the case of `Cc1ccc(F)cc1NC[C@@H]1[C@@H](c2ccc(S(N)(=O)=O)cc2)C1(C)C`, in the series on Mus musculus [2], the percent reversal of scopolamine-induced memory impairment (increase in spontaneous alternation) at 1 mg/kg is -9%. The Activity in series [1] was determined as 460%. Moreover, in the series with Mus musculus [3], the percent increase in spontaneous alternation at 10 mg/kg was determined as 10%. Moreover, in the series on Mus musculus [4], the percent reversal of scopolamine-induced memory impairment at 3 mg/kg is 0%.

For `CC1(C)[C@@H](CNc2ccc(F)cc2OC(F)F)[C@@H]1c1ccc(S(N)(=O)=O)cc1`, in the series with Mus musculus [2], the percent reversal of scopolamine-induced memory impairment (increase in spontaneous alternation) at 1 mg/kg is 46%. Moreover, in series [1], the Activity came to 8170%. Besides, the percent increase in spontaneous alternation at 10 mg/kg with Mus musculus [3] was 51%. Also, in the series with Mus musculus [4], the percent reversal of scopolamine-induced memory impairment at 3 mg/kg turned out to be 16%.

`COc1ccc(Cl)cc1NC(=O)C1C(c2ccc(S(N)(=O)=O)cc2)C1(C)C` (racemic): the Ratio in series [5] was 5.6. The solubility in series [6] lay in the range of 3.1 to 6.3 µg/mL (≈ 7.58 to 15.4 µM). Besides, the Activity in series [1] turned out to be 660%; in [7], 420%. In addition, in the series with Mus musculus [8], the inhibition entry is “Active”. In addition, in [9], the logD came to 3.7.

As for `COc1ncccc1NCC1C(c2ccc(S(N)(=O)=O)cc2)C1(C)C` (racemic), the Activity in series [1] is 2420%.

Take `CC1(C)C(CNc2cccc(N3CCOCC3)c2)C1c1ccc(S(N)(=O)=O)cc1` (racemic): the Activity in series [1] worked out at 460%.

As for `Cc1cc(F)ccc1NCC1C(c2ccc(S(N)(=O)=O)cc2)C1(C)C` (racemic), in series [1], the Activity was 8660%.

For `CC1(C)[C@@H](CNc2ccc(F)cc2C(F)(F)F)[C@@H]1c1ccc(S(N)(=O)=O)cc1`, the percent reversal of scopolamine-induced memory impairment (increase in spontaneous alternation) at 1 mg/kg in the series on Mus musculus [2] stood at 40%. In [1], the Activity worked out at 2860%. The percent increase in spontaneous alternation at 10 mg/kg in the series with Mus musculus [3] worked out at 79%. In addition, in the series with Mus musculus [4], the percent reversal of scopolamine-induced memory impairment at 3 mg/kg came out at 39%.

As for `CC1(C)[C@H](CNc2ccc(F)cc2C(F)(F)F)[C@H]1c1ccc(S(N)(=O)=O)cc1`, the percent reversal of scopolamine-induced memory impairment (increase in spontaneous alternation) at 1 mg/kg in the series on Mus musculus [2] is -18%. In addition, in series [1], the Activity was found to be 410%. Moreover, in the series with Mus musculus [3], the percent increase in spontaneous alternation at 10 mg/kg is -9%. Moreover, the percent reversal of scopolamine-induced memory impairment at 3 mg/kg with Mus musculus [4] worked out at 38%.

As for `COc1ccc(Cl)cc1NC(=O)C1C(c2ccc(S(N)(=O)=O)cc2)C12CCCC2` (racemic), the Ratio in series [5] was 5.6. The compound also yielded a solubility in series [6] of 1.6 to 3.1 µg/mL (≈ 3.68 to 7.13 µM). In addition, the Activity in series [1] stood at 710%; in series [7], 360%. Further, the inhibition entry with Mus musculus [8] is “Active”. In series [9], the logD was 4.2. Besides, the inhibition result in the series on Mus musculus [10] is “inactive”.

`CC1(C)C(CNc2cncc(F)c2)C1c1ccc(S(N)(=O)=O)cc1` (racemic): the Activity in series [1] worked out at 3000%.

Regarding `Cc1ncccc1NCC1C(c2ccc(S(N)(=O)=O)cc2)C1(C)C` (racemic), the Activity in [1] was found to be 130%.

Regarding `CCOc1ccc(Cl)cc1NC(=O)C1C(c2ccc(S(N)(=O)=O)cc2)C1(C1CCCCC1)C1CCCCC1` (stereo not given), the outcome in series [1] was Active.

For the compound `CC1(C)C(CNC2CCCCC2)C1c1ccc(S(N)(=O)=O)cc1` (racemic), in series [1], the Activity was below 100%.

As for `CC1(C)C(CNc2ccc(F)cc2OC(F)F)C1c1ccc(S(N)(=O)=O)cc1` (racemic), the Activity in series [1] was 3360%.

As to `Cc1ccc(Cl)cc1NCC1C(c2ccc(S(N)(=O)=O)cc2)C1(C)C` (racemic), the Activity in [1] was found to be 12300%.

As to `COc1ccc(Cl)cc1NCC1C(c2ccc(S(=O)(=O)NN)cc2)C1(C)C` (racemic), the Activity in [1] worked out at 130%.

On to `Cc1cc(F)c(F)cc1NC[C@@H]1[C@@H](c2ccc(S(N)(=O)=O)cc2)C1(C)C`, for which, in the series with Mus musculus [2], the percent reversal of scopolamine-induced memory impairment (increase in spontaneous alternation) at 1 mg/kg was 8%. Moreover, the Activity in [1] worked out at 420%. The percent increase in spontaneous alternation at 10 mg/kg in the series on Mus musculus [3] was 15%. Moreover, the percent reversal of scopolamine-induced memory impairment at 3 mg/kg with Mus musculus [4] is 31%.

On to `COc1ccc(Cl)cc1NC(=O)c1cccc(-c2ccc(S(N)(=O)=O)cc2)c1`, for which the Activity in series [1] worked out at 410%. Moreover, the inhibition result with Mus musculus [10] was “inactive”.

In the case of `CC1(C)C(CNc2cc(F)ccc2OC(F)(F)F)C1c1ccc(S(N)(=O)=O)cc1` (racemic), in series [1], the Activity came to 2440%.

For `Cc1cc(F)c(F)cc1NC[C@H]1[C@H](c2ccc(S(N)(=O)=O)cc2)C1(C)C`, the percent reversal of scopolamine-induced memory impairment (increase in spontaneous alternation) at 1 mg/kg in the series with Mus musculus [2] is -13%. For the same compound, in [1], the Activity came to 8930%. Also, in the series with Mus musculus [3], the percent increase in spontaneous alternation at 10 mg/kg was -5%. In the series on Mus musculus [4], the percent reversal of scopolamine-induced memory impairment at 3 mg/kg is -15%.

As to `Cc1cc(F)ccc1NC[C@@H]1[C@@H](c2ccc(S(N)(=O)=O)cc2)C1(C)C`, the Activity in [1] turned out to be 470%.

Turning to `Cc1cc(F)c(Cl)cc1NCC1C(c2ccc(S(N)(=O)=O)cc2)C1(C)C` (racemic), the Activity in [1] came to 9230%.

For `CCOc1ccc(Cl)cc1NC(=O)C1C(c2ccc(S(N)(=O)=O)cc2)C1(CC)CC` (stereo not given), the outcome in [1] was Active.

With `CC1(C)[C@H](CNc2ccc(F)cc2OC(F)F)[C@H]1c1ccc(S(N)(=O)=O)cc1`, the percent reversal of scopolamine-induced memory impairment (increase in spontaneous alternation) at 1 mg/kg with Mus musculus [2] came out at 28%. The Activity in [1] was determined as 170%. The percent increase in spontaneous alternation at 10 mg/kg in the series on Mus musculus [3] amounted to 41%. Further, the percent reversal of scopolamine-induced memory impairment at 3 mg/kg in the series with Mus musculus [4] is 8%.

On to `COc1ccc(Cl)cc1NCC1C(c2ccc(S(=O)(=O)NO)cc2)C1(C)C` (racemic), for which, in series [1], the Activity is 720%.

For the compound `CC1(C)C(CNc2ccc(N3CCOCC3)cc2)C1c1ccc(S(N)(=O)=O)cc1` (racemic), in series [1], the Activity is below 100%.

In the case of `CC1(C)C(CNc2ccccc2)C1c1ccc(S(N)(=O)=O)cc1` (racemic), the Activity in series [1] fell in the range of 2570 to 9890%.

For the compound `CC(C)(C)c1cc(NCC2C(c3ccc(S(N)(=O)=O)cc3)C2(C)C)no1` (racemic), the Activity in series [1] was below 100%.
